Source: ChEMBL document CHEMBL2169847, “New tricks for an old natural product: discovery of highly potent evodiamine derivatives as novel antitumor agents by systemic structure-activity relationship analysis and biological evaluations” (J Med Chem, 2012)
Activity calls are given as the source filed them. The rule behind the calls is not given here.

Legend:
[1] = target: T1, DNA topoisomerase 1 (Homo sapiens) (UniProt P11387); assay: Inhibition of Top1 assessed as stabilization of Top1-pUC19 DNA cleavage complex measuring increase of nicked DNA at 100 uM incubated for 15 mins by electrophoresis method
T1 sequence (whole entry): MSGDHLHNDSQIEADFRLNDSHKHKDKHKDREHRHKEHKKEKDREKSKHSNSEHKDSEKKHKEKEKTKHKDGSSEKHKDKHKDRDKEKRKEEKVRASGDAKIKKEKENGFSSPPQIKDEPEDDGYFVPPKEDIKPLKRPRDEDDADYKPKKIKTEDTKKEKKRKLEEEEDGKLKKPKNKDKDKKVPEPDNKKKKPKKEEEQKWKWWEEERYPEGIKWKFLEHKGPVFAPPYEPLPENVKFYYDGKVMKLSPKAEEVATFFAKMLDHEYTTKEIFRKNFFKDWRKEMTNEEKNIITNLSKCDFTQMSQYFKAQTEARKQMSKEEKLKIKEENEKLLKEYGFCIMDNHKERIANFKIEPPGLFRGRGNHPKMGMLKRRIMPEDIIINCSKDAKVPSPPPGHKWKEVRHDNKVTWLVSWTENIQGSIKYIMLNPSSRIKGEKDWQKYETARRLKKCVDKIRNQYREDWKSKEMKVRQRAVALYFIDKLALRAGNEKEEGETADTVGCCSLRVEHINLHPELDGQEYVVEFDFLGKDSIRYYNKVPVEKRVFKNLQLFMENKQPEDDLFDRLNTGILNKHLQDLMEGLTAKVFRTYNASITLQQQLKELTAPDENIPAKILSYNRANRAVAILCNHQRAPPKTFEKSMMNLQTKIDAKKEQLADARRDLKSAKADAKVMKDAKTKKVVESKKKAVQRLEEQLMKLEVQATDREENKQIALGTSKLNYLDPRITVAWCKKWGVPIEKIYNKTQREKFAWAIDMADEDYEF

Nucleic Acid [2] = assay: Induction of DNA intercalation in Escherichia coli pBR322 DNA assessed as induction of supercoiled DNA at 100 uM incubated for 15 mins by electrophoresis based Top1 unwinding assay; type: nucleic-acid assay
[3] = target: DNA topoisomerase 2-alpha (Homo sapiens) (UniProt P11388); assay: Inhibition of human Top2alpha assessed as suppression of supercoiled pBR322 DNA relaxation at 50 uM incubated for 30 mins by electrophoresis method
Mus musculus [4] = assay: Toxicity in BALB/C nude mouse xenografted with human HCT116 cells assessed as reduction in body weight at 2 mg/kg, ip administered as a single dose on 17th day and measured on 30 to 33 days post implantation; type: organism-based, HCT-116; parameters: dose 2 mg/kg, route intraperitoneal; details: in vivo
Outline: (§1)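 Cells implanted subcutaneously in right axilla of nude mice; dosing began at tumor volume about 100−300 mm³ (day 17). Randomized, six mice per treatment group and eight controls; ip injection. Tumor volume by caliper, TV = 1/2 × a × b², with body weight every 4 days. Mice sacrificed day 30−33 and tumors removed. Mean SEM, Student's t test versus control.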

A549 [5] = assay: Cytotoxicity against human A549 cells incubated for 72 hrs by MTT assay; type: functional; details: A549, 72 h
Outline: (§2)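 MTT assay. Cells seeded at 5 × 10³/well and grown 24 h at 37 °C, 5% CO₂. Compounds added at several concentrations in triplicate wells, with 0.1% DMSO control, for 72 h. MTT then added for 4 h, formazan dissolved in DMSO, and absorbance read at 570 nm. GI₅₀ by Logit method; three experiments.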

Nucleic Acid [6] = assay: Binding affinity at calf thymus DNA at 50 uM after 20 mins by UV/vis absorbance titration based assay; type: nucleic-acid assay; details: Bos taurus
Outline: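 ct-DNA in DPBS pH 7.4, concentration set by A260 (13200 M⁻¹/cm per bp). Compounds at 50 μM in DPBS with 1% DMSO, with or without ct-DNA 0−100 μM. After 20 min equilibration at room temperature, absorption spectra recorded over 220−400 nm in a microplate reader. Hypochromic or bathochromic shifts taken as the sign of binding.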

[7] = target: T1, DNA topoisomerase 1 (Homo sapiens); assay: Inhibition of Top1 assessed as suppression of supercoiled pBR322 DNA relaxation measuring appearance of short DNA fragments at 100 uM incubated for 15 mins by electrophoresis method
HCT-116 [8] = assay: Antitumor activity against human HCT116 cells xenografted in BALB/C nude mouse assessed as tumor growth inhibition at 2 mg/kg, ip administered as a single dose on 17th day and measured on 30 to 33 days post implantation; type: functional, organism-based; parameters: dose 2 mg/kg; outline: as §1
Nucleic Acid [9] = assay: Binding affinity at calf thymus DNA minor groove assessed as displacement of Hoechst 33258 dye incubated for 20 mins by microplate reader based assay; type: nucleic-acid assay; details: Bos taurus
MDA-MB-435 = assay: Cytotoxicity against human MDA-MB-435 cells incubated for 72 hrs by MTT assay; type: functional; details: MDA-MB-435, 72 h; outline: as §2
HCT-116 [10] = assay: Cytotoxicity against human HCT116 cells incubated for 72 hrs by MTT assay; type: functional; details: HCT-116, 72 h; outline: as §2
[11] = target: DNA topoisomerase 2-alpha (Homo sapiens) (UniProt P11388); assay: Inhibition of human Top2alpha assessed as stabilization of Top2-pBr322 DNA cleavage complex measuring linear DNA formation at 100 uM incubated for 20 mins by electrophoresis method
Outline: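 Top2α drug screening kit with 8 units hTop2α and pBR322 plasmid. After reaction, proteinase K (200 μg/mL final) 20 min at 50 °C. Electrophoresis in TAE with 0.5 μg/mL ethidium bromide to resolve nicked, linear, relaxed and supercoiled forms.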

A549 [12] = assay: Induction of apoptosis in human A549 cells at 5 uM incubated for 48 hrs by flow cytometry (reference value: 0.43%); type: functional
A549 [13] = assay: Induction of apoptosis in human A549 cells assessed as change in cell morphology at 5 uM incubated for 48 hrs by immunostaining based light microscopy; type: functional
Outline: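 A549 cells exposed to 5 μM compound, or DMSO, for 48 h. Morphology judged under a light microscope.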

Mus musculus [14] = assay: Toxicity in BALB/C nude mouse xenografted with human A549 cells assessed as reduction in body weight at 1 mg/kg, ip for 13 days measured on 30 to 33 days post implantation; type: organism-based; parameters: dose 1 mg/kg, route intraperitoneal; details: in vivo; outline: as §1
A549 [15] = assay: Antitumor activity against human A549 cells xenografted in BALB/C nude mouse assessed as tumor growth inhibition at 1 mg/kg, ip for 13 days measured on 30 to 33 days post implantation; type: functional, organism-based; parameters: dose 1 mg/kg; outline: as §1
ZR-75-30 = assay: Cytotoxicity against human ZR75-30 cells incubated for 72 hrs by MTT assay; type: functional; details: ZR-75-30, 72 h; outline: as §2
[16] = Cytotoxicity against human KYSE-150 cells incubated for 72 hrs by MTT assay; type: functional; details: KYSE-150, 72 h; outline: as §2
CNE = assay: Cytotoxicity against human CNE cells incubated for 72 hrs by MTT assay; type: functional; outline: as §2
HepG2 = assay: Cytotoxicity against human HepG2 cells incubated for 72 hrs by MTT assay; type: functional; details: HepG2, 72 h; outline: as §2
U2OS = assay: Cytotoxicity against human U2OS cells incubated for 72 hrs by MTT assay; type: functional; outline: as §2
PANC-1 = assay: Cytotoxicity against human PANC1 cells incubated for 72 hrs by MTT assay; type: functional; details: PANC-1, 72 h; outline: as §2
PC-3 = assay: Cytotoxicity against human PC3 cells incubated for 72 hrs by MTT assay; type: functional; details: PC-3, 72 h; outline: as §2
Mus musculus [17] = assay: Toxicity in BALB/C nude mouse xenografted with human A549 cells assessed as reduction in body weight at 2 mg/kg, ip administered as a single dose on 17th day and measured on 30 to 33 days post implantation; type: organism-based; parameters: dose 2 mg/kg, route intraperitoneal; details: in vivo; outline: as §1
HL-60 = assay: Cytotoxicity against human HL60 cells incubated for 72 hrs by MTT assay; type: functional; details: HL-60, 72 h; outline: as §2
A549 [18] = assay: Antitumor activity against human A549 cells xenografted in BALB/C nude mouse assessed as tumor growth inhibition at 2 mg/kg, ip administered as a single dose on 17th day post implantation and measured on 30 to 33 days post implantation; type: functional, organism-based; parameters: dose 2 mg/kg; outline: as §1
SAOS-2 = assay: Cytotoxicity against human Saos2 cells incubated for 72 hrs by MTT assay; type: functional; details: SAOS-2, 72 h; outline: as §2
[19] = target: T1, DNA topoisomerase 1 (Homo sapiens); assay: Inhibition of Top1 assessed as suppression of supercoiled pBR322 DNA relaxation measuring appearance of short DNA fragments at 50 uM incubated for 15 mins by electrophoresis method

Chain of DNA topoisomerase 2-alpha (Homo sapiens) (P11388 whole entry): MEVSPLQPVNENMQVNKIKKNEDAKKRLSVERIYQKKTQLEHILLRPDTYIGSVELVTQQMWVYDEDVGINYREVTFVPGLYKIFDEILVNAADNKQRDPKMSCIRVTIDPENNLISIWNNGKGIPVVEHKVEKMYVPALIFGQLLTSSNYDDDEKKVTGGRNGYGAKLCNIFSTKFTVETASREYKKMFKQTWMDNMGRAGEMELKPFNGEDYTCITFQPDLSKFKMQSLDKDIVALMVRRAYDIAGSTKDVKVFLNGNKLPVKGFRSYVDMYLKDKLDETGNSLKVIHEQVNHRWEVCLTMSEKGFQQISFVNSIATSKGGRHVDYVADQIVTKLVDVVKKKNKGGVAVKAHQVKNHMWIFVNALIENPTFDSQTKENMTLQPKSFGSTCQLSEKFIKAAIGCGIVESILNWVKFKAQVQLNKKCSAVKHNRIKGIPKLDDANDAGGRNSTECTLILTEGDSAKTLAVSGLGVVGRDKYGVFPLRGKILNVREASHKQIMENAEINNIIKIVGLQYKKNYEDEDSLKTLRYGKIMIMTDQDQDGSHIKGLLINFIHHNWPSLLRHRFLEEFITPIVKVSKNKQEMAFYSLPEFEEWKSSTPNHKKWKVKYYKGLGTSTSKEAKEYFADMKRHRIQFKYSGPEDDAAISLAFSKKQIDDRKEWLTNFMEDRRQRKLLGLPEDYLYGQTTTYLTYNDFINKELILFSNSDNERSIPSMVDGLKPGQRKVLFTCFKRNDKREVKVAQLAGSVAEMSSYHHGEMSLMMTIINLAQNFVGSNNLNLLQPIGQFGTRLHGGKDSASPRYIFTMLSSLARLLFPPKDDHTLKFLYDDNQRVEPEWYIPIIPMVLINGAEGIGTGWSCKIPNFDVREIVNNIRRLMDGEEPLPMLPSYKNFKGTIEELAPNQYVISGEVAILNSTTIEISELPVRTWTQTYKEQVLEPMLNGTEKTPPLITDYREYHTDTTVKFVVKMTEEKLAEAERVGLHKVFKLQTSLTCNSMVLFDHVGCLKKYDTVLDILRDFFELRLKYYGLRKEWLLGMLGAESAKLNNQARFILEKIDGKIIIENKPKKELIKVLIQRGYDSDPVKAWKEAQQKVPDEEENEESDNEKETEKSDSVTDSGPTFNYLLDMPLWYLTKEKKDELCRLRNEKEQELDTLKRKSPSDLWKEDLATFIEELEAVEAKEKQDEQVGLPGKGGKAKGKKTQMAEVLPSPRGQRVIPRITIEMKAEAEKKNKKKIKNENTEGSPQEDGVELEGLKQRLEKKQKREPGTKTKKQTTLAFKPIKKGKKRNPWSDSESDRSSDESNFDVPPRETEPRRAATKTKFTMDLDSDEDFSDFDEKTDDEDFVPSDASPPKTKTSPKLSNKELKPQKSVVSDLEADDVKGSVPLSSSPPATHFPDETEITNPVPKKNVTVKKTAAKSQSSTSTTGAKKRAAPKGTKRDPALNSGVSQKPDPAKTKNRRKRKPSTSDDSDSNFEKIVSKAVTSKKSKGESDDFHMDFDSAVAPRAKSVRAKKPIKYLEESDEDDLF

inhibition [1] | Activity (Nucleic Acid [2]) | inhibition [3] | Activity (Nucleic Acid [6]) | inhibition [7] | Activity (Nucleic Acid [9]) | inhibition [11] | SMILES | Activity (Mus musculus [4]) | GI50 (A549 [5]) [nM] | TGI (HCT-116 [8]) | GI50 (MDA-MB-435) [nM] | GI50 (HCT-116 [10]) [nM] | also measured
Active | inactive | Active | inactive | Active | inactive | inactive | CN1c2ccc(O)cc2C(=O)N2CCc3c([nH]c4ccc(O)cc34)C21 (centres undefined) | Toxic | 750 | Active | 3 | 7 | –
Active | inactive | Active | inactive | Active | inactive | inactive | CN1c2ccccc2C(=O)N2CCc3c([nH]c4ccc(O)cc34)C21 (centres undefined) | Non-toxic | < 3 | Active | < 3 | < 3 | Activity (A549 [12]): 13.07%; Activity (A549 [13]): Active; Activity (Mus musculus [14]): Non-toxic; TGI (A549 [15]): Active
– | – | Active | – | Active | – | – | CN1c2ccc(F)cc2C(=O)N2CCc3c([nH]c4ccc(O)cc34)C21 (centres undefined) | Non-toxic | < 3 | Active | < 3 | < 3 | GI50 (HepG2): 23.8 µM; GI50 (U2OS): > 296 µM; GI50 (PANC-1): < 3 nM; GI50 (PC-3): 92.3 µM; Activity (Mus musculus [17]): Non-toxic; GI50 (HL-60): < 3 nM; TGI (A549 [18]): inactive; GI50 (SAOS-2): > 296 µM
– | – | Active | – | Active | – | – | CN1c2ccc(Cl)cc2C(=O)N2CCc3c([nH]c4ccc(O)cc34)C21 (centres undefined) | Toxic | 120 | Active | 5 | 5 | inhibition [19]: Active

Second part, the compound before the results:

SMILES | inhibition [1] | Activity (Nucleic Acid [2]) | inhibition [3] | Activity (Nucleic Acid [6]) | inhibition [7] | Activity (Nucleic Acid [9]) | inhibition [11] | Activity (Mus musculus [4]) | GI50 (A549 [5]) [nM] | TGI (HCT-116 [8]) | GI50 (MDA-MB-435) [nM] | GI50 (HCT-116 [10]) [nM] | also measured
CN1c2ccc(N)cc2C(=O)N2CCc3c([nH]c4ccccc34)C21 (centres undefined) | – | – | – | – | Active | – | – | – | > 200000 | – | 150 | 8920 | –
CN1c2ccc(F)cc2C(=O)N2CCc3c([nH]c4ccc(O)cc34)[C@H]21 | – | – | – | – | – | – | – | – | 3.7 | – | – | 3.6 | GI50 (ZR-75-30): 3 nM; GI50 [16]: 3 nM; GI50 (CNE): 8.11 µM
CN1c2cccc(O)c2C(=O)N2CCc3c([nH]c4ccc(O)cc34)C21 (centres undefined) | Active | inactive | – | inactive | Active | inactive | inactive | – | 230 | – | 13 | 9 | –
CN1c2cccc(O)c2C(=O)N2CCc3c([nH]c4ccccc34)C21 (centres undefined) | – | – | Active | – | Active | – | – | – | 62400 | – | 240 | 2140 | –
